Test system: MS2 coat protein
Test: apparent Kd, MS2 coat protein; higher = weaker binding; RNA-MaP array; FMN 200 µM where present
Summary of the method: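 Green signal from SNAP-549-labelled MS2 coat protein was normalised to red-channel RNA signal and to the median Fmax of control clusters. The protein was titrated from 0.7 or 1.5 nM, doubling to 3 µM, without and then with constant ligand, over designs transcribed by stalled E. coli RNA polymerase on Illumina sequencing-chip clusters, in 100 mM Tris-HCl pH 7.5, 80 mM KCl, 4 mM MgCl2, BSA, DTT, yeast tRNA and Tween-20. The apparent Kd is the median of filtered per-cluster binding-curve fits.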

[1] = designed as: OFF switch for flavin mononucleotide, no ligand
[2] = ligand present: flavin mononucleotide, designed as: OFF switch for flavin mononucleotide
[3] = designed as: ON switch for flavin mononucleotide, no ligand
[4] = ligand present: flavin mononucleotide, designed as: ON switch for flavin mononucleotide

| Sequence | apparent Kd [1] [nM] | apparent Kd [2] [nM] | apparent Kd [3] [nM] | apparent Kd [4] [nM] |
| --- | --- | --- | --- | --- |
| AGUGUGUGGCAGGAUAUUCUAAUCGUGAGUCGGGAAGAAGGGUCUACAUGAGGAUCACCCAUGUAAGCGGUUGA | 132 | 144 | – | – |
| AGUGUGUGGCAGGAUAUUCUGAUCGUGAGUCGGGAAGAAGGGUCUACAUGAGGAUCACCCAUGUGAGCGGUUGA | 248 | 432 | – | – |
| AGUGUGUGGCAGGAUAUUCUGGUCGUGAGUCGGGAAGAAGGGUCUACAUGAGGAUCACCCAUGUGAGCGGUUGA | 99.4 | 258 | – | – |
| AGUUGAAGGUAGAAGGGUGACAUGAGGAUCACCCAUGUGCGAGCAUCGGACGAAGAUGGCUCGCCACAGGAUAUACCUUCAAUU | – | – | 41.2 | 44.4 |
| AGUUGGCGAGGAUAUACAUGAGGAUCACCCAUGUGAAUAAUAAUAGUGAGGAAGAAAAGUAGAAGGCGCUGACA | 49.7 | 237 | – | – |
| AGUUGGCGAGGAUAUACAUGAGGAUCACCCAUGUGAGAGAUACUAGUGAGGUCGAUUAGUAGAAGGCGCUGACA | 31.1 | 439 | – | – |
| AGUUUUGUACAUGAGGAUCACCCAUGUUAAUAUGUGGUAGUCAGAAGGCAUUGUUAGAGUUUUAAUGAGGAUAUGAAUAUUCUG | – | – | 38.3 | 25 |
| AUAAAGUGAGGAUAUCCAAUAUAUGACAUGAGGAUCACCCAUGUUUCCACUCGUACCUCCGGAGAAGGCACAUUUU | 32.1 | 20.2 | – | – |
| AUAAAUAAGGAGGAUAUCGUAUCGGAAACGAUACGAGAAGGUCUAACAUGAGGAUCACCCAUGUUCCUCAAUAA | 37.7 | 58.5 | – | – |
| AUAAAUAAGGCGCACAUGAGGAUCACCCAUGUACGGACUAGCAAGGAUAUCAGCGUCGGGUGCAAUGAGAAGGUGUGUGUCAAG | – | – | 45.1 | 74.4 |
| AUAAAUCAUGUAGGAUAUGCGUGGCGAAGCUAUGCAGAAGGACAUGAGGAUCACCCAUGUUUUUCCGUCUGCGUACAGACGGAA | 308 | 147 | – | – |
| AUACAUGAGGAUCACCCAUGUCGCAGGUUAAGGCCCAAAUCGAGAAGGGAUUCGGUCAAGCCUAAUCAGGAUAUCGGUGGAGCC | – | – | 84.3 | 69.6 |
| AUACCACGAGGAUAUCGACUAUACCACAUGAGGAUCACCCAUGUUAUCCAUGUUUCGUUUCGAGAAGGCGUGGGUU | 39.1 | 33.9 | – | – |
| AUACUGAGCGUAAAUUACCUUAACAUGAGGAUCACCCAUGUGGAGGAUAUUGACCUAGCAAAGCUCGAGAAGGCCACUGGGAUG | 17.5 | 18.1 | – | – |
| AUAGCUGGGAAGUAAACUCGUGCGGCAGAAGGGUGAUACUGGACAUGAGGAUCACCCAUGUGCACACAGGAUAUGCCCGCGAGC | – | – | 207 | 35 |
| AUAGGCCUAGGAUAUACAUGAGGAUCACCCAUGUUAAUAUUUCAAUCAUGAUAAACGUGUAGAAGGAGGAAUAA | 25.9 | 28.6 | – | – |
| AUAGUGGUUUUCUGGAUGUUGAACAUGAGGAUCACCCAUGUAGAGGAUAUCCACGGAAAUCCGUAGGAGAAGGCUGGUGGAAAA | 15.6 | 26.7 | – | – |
| AUAUAUAUACAGAAGGUGCCAGCGAGAGCUGCACAUGAGGAUCACCCAUGUUGUCGGUGACGACGCAAGGAUAUGUAUAUAUAU | – | – | 27 | 7.62 |
| AUAUAUCAUACAGGAUAUACAUGAGGAUCACCCAUGUGUCCUCCAUAAUUGACACCAAUUAUGCUGUAGAAGGGUAUGAUAUAU | 293 | 258 | – | – |
| AUAUCACAAUUAGAACCAAUACGAACAUGAGGAUCACCCAUGUAGGAUAUGCUAGAAGUUGUGUUGCAGAAGGACAUAUACAUU | 7.63 | 6.63 | – | – |
| AUAUCGUCAGGAUAUGCUAGUAAAUGUUUCAUUUCUUCAUAGCAGAAGGGACAUGAGGAUCACCCAUGUAAGUC | 37.6 | 39.6 | – | – |
| AUAUGACAUGAGGAUCACCCAUGUAUUCGAGCAUGAGGAUAUAUGACUCGUCAUCGGCGGAUAGAAGGCAUGGUUG | – | – | 88.5 | 143 |
| AUAUGAUAGAUAGGAUAUACUGUGGUUGAAUGUGUAGAAGGAUCGAUAGGGAAAUGUACAUGAGGAUCACCCAUGUUGUGGAUU | – | – | 48.4 | 39.9 |
